High-throughput results as filed in PubChem BioAssay.
IDH1 mut inh = inhibitors of IDH1 R132H reductase, primary screen, biochemical, plate reader, single point; inhibition, % at 10 µM; 70,000 tested, 0.18% active; diaphorase/resazurin fluorescence, 60 min; in the data active = inhibition above about 34%; inconclusive = no clear call, values can overlap the other calls; inactive = below about 11%
T cruzi growth-1 = T. cruzi intracellular proliferation inhibitors, primary screen, cell-based, beta-gal Tulahuen parasites, NIH3T3 host, luminescence; T. cruzi beta-gal in NIH3T3, GalScreen luminescence, 90 h; inhibition, % at 8.34 µM; 77,000 tested, 5.9% active;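 active = mean inhibition above about 93%, with at least 55% of replicates each passing it, limit read from the data, passing the limit was not always enough; inconclusive = only one of those two conditions holds; inactive = neither condition holds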
KDM4C inh = inhibitors of GASC-1 (KDM4C) histone demethylase, primary screen, biochemical, single concentration HTS | GST-KDM4C 2-372, H3K9me3 peptide, LANCE TR-FRET | AID 720574, 2013 | 96,000 tested, 0.15% active | inhibition, % at 12.5 µM | Lysine-specific demethylase 4C (Homo sapiens), Q9H3R0;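 active = mean replicate inhibition above about 25%, with at least 55% of replicates also reaching it, limit read from the data, passing the limit was not always enough; inconclusive = only one of those two conditions met; inactive = neither condition met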
Target sequence (Q9H3R0 2-372 limits assumed): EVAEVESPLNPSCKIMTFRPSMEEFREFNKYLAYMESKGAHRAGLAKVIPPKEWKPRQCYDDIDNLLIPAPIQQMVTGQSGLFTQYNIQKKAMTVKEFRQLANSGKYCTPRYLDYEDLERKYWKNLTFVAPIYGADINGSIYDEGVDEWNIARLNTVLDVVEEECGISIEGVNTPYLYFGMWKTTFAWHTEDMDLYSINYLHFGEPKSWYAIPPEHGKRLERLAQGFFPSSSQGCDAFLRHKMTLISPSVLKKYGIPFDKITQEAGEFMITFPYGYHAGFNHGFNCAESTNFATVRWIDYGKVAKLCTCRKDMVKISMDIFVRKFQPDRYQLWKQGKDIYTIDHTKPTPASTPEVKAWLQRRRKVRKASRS
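Test system: N-terminal GST-fused human GASC-1 (KDM4C) fragment, residues 2-372; quantity: GASC-1 enzyme at 10 nM final in reaction; dosing: single dose; schedule: 30 min demethylation and 1 h detection at room temperature; signal: LANCE TR-FRET, excitation 340 nm, emissions 618 and 671 nm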
T cruzi growth-2 = T. cruzi intracellular proliferation inhibitors, confirmation, cell-based, NIH3T3 host, beta-gal parasite, luminescence, cherry-pick. T. cruzi beta-gal in NIH3T3, GalScreen luminescence, 90 h. AID 651739, 2012. inhibition, % at 8.35 µM. shares compounds with T cruzi growth-1. 5,600 tested, 72% active;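 active = mean replicate inhibition above about 95% and at least 55% of replicates individually reaching it, limit read from the data; inconclusive = only one of the two criteria is met; inactive = neither criterion is met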
T cruzi growth-3 = inhibitors of intracellular T. cruzi replication, confirmation, NIH3T3 host cells, beta-gal parasites, cherry-pick, set 2; 5,600 tested, 21% active; AID 651740, 2012; T. cruzi beta-gal in NIH3T3, GalScreen luminescence, 90 h; shares compounds with T cruzi growth-1; inhibition, % at 2.09 µM;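 active = mean inhibition above about 95%, with at least 55% of replicates also reaching it, limit read from the data; inconclusive = meets just one of the two conditions; inactive = meets neither condition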
NIH3T3 tox = cytotoxicity in mouse NIH/3T3 fibroblasts, confirmation, cytotoxicity control for T. cruzi proliferation inhibitor project, cell-based, cherry-pick, single point; shares compounds with T cruzi growth-1; 5,600 tested, 14% active; NIH/3T3 viability, CellTiter-Glo ATP luminescence, 90 h; cytotoxicity (signal decrease), % at 8.35 µM; AID 651742, 2012;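 active = mean signal decrease across replicates above about 35% based on untreated-well scatter, with enough replicates individually passing, limit read from the data; inconclusive = no rule stated though some were filed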
3T3 cytotox 2 = NIH/3T3 fibroblast cytotoxicity, confirmation, cytotoxicity control, cell-based, cherry-pick, single point, set 2; inhibition, % at 24.9 µM; AID 651744, 2012; shares compounds with T cruzi growth-1; NIH/3T3 viability, CellTiter-Glo ATP luminescence, 90 h; 5,600 tested, 56% active;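 active = mean loss of cell viability signal at or above a set limit, and enough replicates individually reaching it; inconclusive = meets only the mean limit or only the replicate share; inactive = meets neither condition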
Of the large screens only hits and unclear results are named; the others gave an inactive call (follow-up assays come after a bar, where shown). Only a selection was taken, and hits are over-represented in it overall.

CN(C)CCCNC(=O)C[C@@H]1CC[C@H]2[C@@H](COC[C@H](O)CN2S(=O)(=O)c2ccccc2)O1	none (no result: IDH1 mut inh)
C[C@@H]1CN([C@H](C)CO)S(=O)(=O)c2ccc(-c3ccncc3)cc2O[C@@H]1CN(C)Cc1ccc(Oc2ccccc2)cc1	T cruzi growth-1 116.0 | T cruzi growth-2 98.7 | T cruzi growth-3 107.2 | NIH3T3 tox 83.7 | 3T3 cytotox 2 89.0
O=S(=O)(c1cccs1)N1CCCCN2[C@H](C1)[C@H](c1ccc(Br)cc1)[C@@H]2CO	T cruzi growth-1 109 (no result: IDH1 mut inh) | T cruzi growth-2 100 | T cruzi growth-3 inactive | NIH3T3 tox inactive | 3T3 cytotox 2 inactive
Cc1noc(C)c1NC(=O)Nc1ccc2c(c1)C(=O)N([C@H](C)CO)C[C@@H](C)[C@@H](CN(C)C(=O)C1CCCCC1)OCCCC[C@H](C)O2	none
O=S(=O)(c1ccc(F)cc1)N1CCCCN2[C@H](CO)[C@H](c3ccc(C#CC4CCCC4)cc3)[C@@H]2C1	none (no result: IDH1 mut inh, KDM4C inh)
COc1ccc(NC(=O)Nc2ccc3c(c2)C(=O)N([C@H](C)CO)C[C@H](C)[C@@H](CN(C)S(=O)(=O)c2ccc(Cl)cc2)OCCCC[C@@H](C)O3)cc1	none
C[C@@H]1CN([C@@H](C)CO)C(=O)c2cccc(NC(=O)NC3CCCCC3)c2O[C@H]1CN(C)Cc1ccc(Cl)c(Cl)c1	T cruzi growth-1 inconclusive (no result: IDH1 mut inh) | T cruzi growth-2 107 | T cruzi growth-3 inactive | NIH3T3 tox inactive | 3T3 cytotox 2 70
O=C(O)[C@H]1[C@H](CO)[C@H]2Cn3c(ccc(C4=CCCCC4)c3=O)[C@H]2N1Cc1ccccc1F	none (no result: IDH1 mut inh)
CC(C)NC(=O)Nc1ccc2c(c1)C(=O)N([C@@H](C)CO)C[C@@H](C)[C@@H](CN(C)Cc1ccc3c(c1)OCO3)OCCCC[C@@H](C)O2	none
C[C@H]1CN([C@@H](C)CO)C(=O)c2cc(NC(=O)CCCN(C)C)ccc2O[C@@H]1CN(C)S(=O)(=O)c1cn(C)cn1	none
C[C@@H]1CN([C@H](C)CO)C(=O)c2cccc(NS(=O)(=O)c3ccccc3)c2O[C@@H]1CN(C)S(=O)(=O)c1cn(C)cn1	none (no result: IDH1 mut inh)
CC1Nc2ccc(Cl)cc2S(=O)(=O)N1 (centres undefined)	none (no result: T cruzi growth-1, KDM4C inh)
C[C@H]1CCCCO[C@H](CN(C)C(=O)Nc2ccc(C(F)(F)F)cc2)[C@@H](C)CN([C@@H](C)CO)C(=O)c2cc(NC(=O)Nc3cccc4ccccc34)ccc2O1	T cruzi growth-1 103 (no result: IDH1 mut inh) | T cruzi growth-2 109 | T cruzi growth-3 109 | NIH3T3 tox inactive | 3T3 cytotox 2 inactive
Cc1ccc(OCC(=O)Nc2cccc3c2C(=O)NC3=O)cc1C	none (no result: T cruzi growth-1, KDM4C inh)
CCCc1cn(CC[C@@H]2CC[C@@H](NC(=O)Cc3cccnc3)[C@H](CO)O2)nn1	none (no result: KDM4C inh)
CC(C)NC(=O)N1[C@@H](C#N)[C@H](c2ccc(C#CC3CC3)cc2)[C@@H]1CO	T cruzi growth-1 104 (no result: IDH1 mut inh) | T cruzi growth-2 105 | T cruzi growth-3 inconclusive | NIH3T3 tox inactive | 3T3 cytotox 2 57
Cc1ccc(-c2ccc3c(c2)O[C@H](CN(C)Cc2ccc(C(=O)O)cc2)[C@H](C)CN([C@H](C)CO)S3(=O)=O)cc1	none
Cc1ccc(S(=O)(=O)Nc2ccc3c(c2)C(=O)N([C@@H](C)CO)C[C@H](C)[C@@H](CN(C)C(=O)Nc2cccc4ccccc24)OCCCC[C@@H](C)O3)cc1	none (no result: IDH1 mut inh)
COc1ccc(NC(=O)Nc2ccc3c(c2)C(=O)N([C@@H](C)CO)C[C@H](C)[C@@H](CN(C)S(=O)(=O)c2ccc(Cl)cc2)OCCCC[C@H](C)O3)cc1	T cruzi growth-1 113.4 (no result: IDH1 mut inh) | T cruzi growth-2 105.2 | T cruzi growth-3 95.7 | NIH3T3 tox inactive | 3T3 cytotox 2 inactive
